Measurements as given in ChEMBL document CHEMBL5096172, “Tricyclic Triazoles as σ1 Receptor Antagonists for Treating Pain” (J Med Chem, 2021).

Key:
[1] = Clearance in CD-1 mouse at 10 mg/kg, po by HPLC-MS/MS analysis relative to liver blood flow; type: ADME, organism-based; conditions: in vivo
Outline: (§1)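 Male Wistar rats (250−300 g, groups of 2) or male CD1 mice (25−30 g, groups of 16) dosed 10 mg/kg orally in 0.5% HPMC or 1 mg/kg iv in saline. Blood taken over time from saphenous vein or by intracardiac puncture into heparin tubes. Plasma spun at 4 °C, stored −80 °C, assayed by HPLC−MS/MS after protein precipitation. Noncompartmental analysis.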

[2] = Clearance in wistar rat at 10 mg/kg, po by HPLC-MS/MS analysis relative to liver blood flow; type: ADME, organism-based; conditions: in vivo; outline: as §1

## Cc1cc(OCCN2CCOCC2)nn1-c1ccc2ccccc2c1
[1]
  CL: 65%
[2]
  CL: 109%
